# Results pooled from the literature.
# Lines come from different studies, so protocols differ.
# Target: Calcium/calmodulin-dependent protein kinase type 1 (CAMK1, Homo sapiens, UniProt Q14012)
Structure (SMILES),read-out,method,concentration,remaining binding
COc1ncc2cc3ccccc3nc2c1C#N,cell-free assay,competition with immobilised ligand,5 µM,100%
COc1cnc(Nc2cccc(S(N)(=O)=O)c2)nc1N1CCN(c2ccccc2)C(=O)C1,binding,competition with immobilised ligand,1 µM,100%
Cc1cnn2ncc(-c3ccnc(N(C)C)n3)c2c1,binding,,1 µM,92%
O=C(NCC1CCOCC1)c1n[nH]cc1NC(=O)c1c(F)cccc1F,binding,competition with immobilised ligand,1 µM,88%
CC1=C(C#N)C(c2ccc3c(c2)c(NC(=O)c2ccccc2C)nn3C)C(C#N)=C(C)N1,cell-free assay,competition with immobilised ligand,1 µM,98%
Cc1cnc(Nc2ccc(C(=O)N3CCC(N4CCCC4)CC3)cc2)nc1-c1cc2ccccc2s1,binding,competition with immobilised ligand,1 µM,30%
N[C@H]1CCN(c2nccc(-c3cnn4ncccc34)n2)C1,binding,,1 µM,88%
C[C@H](c1ccc(F)cc1)N(Cc1cccc(C(=O)O)c1)C(=O)c1cnc2ccccc2c1,cell-free assay,competition with immobilised ligand,1 µM,100%
CNC(=O)[C@@H]1CC[C@@H](n2c(-c3ccc4cnccc4c3)nc3ccc(C(=O)NCc4cccc(C(N)=O)c4)cc32)C1,binding,competition with immobilised ligand,1 µM,99%
F[C@@H]1CCN(c2nccc(-c3cnn4ncccc34)n2)C1,binding,,1 µM,100%
Cn1cc(Cl)c2c(Oc3c(F)cc(Nc4cc(Cl)nc(N)n4)cc3F)ccnc21,cell-free assay,competition with immobilised ligand,0.1 µM,100%
O=C(NCCCN1CCOCC1)c1ccc(Nc2nccc(-c3cc4ccccc4s3)n2)cc1,binding,competition with immobilised ligand,1 µM,75%
CN(C)CC#Cc1ccc(OCCCc2sc(N3CCc4cccc(C(=O)Nc5nc6ccccc6s5)c4C3)nc2C(=O)O)c(F)c1,cell-free assay,competition with immobilised ligand,1 µM,93%
O=C(NCCCN1CCOCC1)c1ccc(Nc2ncc(Cl)c(-c3ccc(Cl)s3)n2)cc1,binding,competition with immobilised ligand,1 µM,78%
C=CC(=O)N1CCC(C(=O)NCC(=O)N2CCN(c3nc(-c4cnc(N)nc4C(F)F)nc(N4CCOCC4)n3)CC2)CC1,binding,competition with immobilised ligand,1 µM,86%
CN(C)c1ncc(F)c(-c2cnn3ncccc23)n1,binding,,1 µM,86%
C[C@@H](c1cccc(C#N)c1)n1cc(Cl)cc(C(N)=O)c1=N,cell-free assay,competition with immobilised ligand,1 µM,100%
CC1CCCN1c1nccc(-c2cnn3ncccc23)n1 (stereo not drawn),binding,,1 µM,98%
CCN1CCN(Cc2ccc(C(=O)Nc3ccc(C)c(Oc4ccc5c(c4)CC(=O)N5)c3)cc2C(F)(F)F)CC1,binding,competition with immobilised ligand,1 µM,100%
C[C@@H]1CCN(c2nccc(-c3cnn4ncccc34)n2)C1,binding,,1 µM,87%
O=C1NC(c2ccccn2)Sc2ccccc21 (stereo not drawn),cell-free assay,competition with immobilised ligand,1 µM,91%
